Measured values published in ChEMBL document CHEMBL1124422, “Antitumor and antiviral activity of synthetic alpha- and beta-ribonucleosides of certain substituted pyrimido[5,4-d]pyrimidines: a new synthetic strategy for exocyclic aminonucleosides” (1989).

Assays:
WIL2 = assay: Inhibitory concentration of compound that inhibits tumor cell growth by 50% in Human B-lymphoblast (WI-L) cell line; assay type: functional; conditions: read-out: ID50 (the source's name)
Summary of the method: (§1)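 Incubation was 3 days for L1210 and WI-L2 and 5 days for LoVo/L. MTT was added for 2 to 5 h and formazan was read by absorbance. ID50 is the concentration giving 50% of untreated control growth.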

LoVo = assay: Inhibitory concentration of compound that inhibits tumor cell growth by 50% in Human colon carcinoma (LoVo/L) cell line; assay type: functional; conditions: read-out: ID50 (the source's name); summary of the method: as §1
HeLa = assay: In vitro antiviral activity against Vaccinia virus (Elstree strain) cell line in HeLa cells; assay type: functional, Homo sapiens
L1210 = assay: Inhibitory concentration of compound that inhibits tumor cell growth by 50% in Murine leukemia (L1210) cell line; assay type: functional; conditions: Mus musculus, read-out: ID50 (the source's name); summary of the method: as §1
[1] = Effect on de novo purine biosynthesis when [14C]formate was incorporated to fraction WI-L2 cells at 25 uM with preincubation time of 4 h; assay type: functional, Homo sapiens
Summary of the method: (§2)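 WI-L2 cells (or adenosine kinase-deficient mutant) kept in log phase in RPMI 1640 with 5% dialyzed FBS, 20 mM NaHEPES pH 7.5, 2 mM glutamine; preincubated with drug at 37 °C, then labeled with [14C]formate. De novo purine synthesis read as [14C]formate incorporation into cellular (hot acid-soluble) and excreted purines, scored as inhibition.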

Vero [2] = assay: In vitro antiviral activity against Parainfluenza 3 (C243 strain)cell line in Vero cells; assay type: functional, Chlorocebus sabaeus
Vero [3] = assay: In vitro antiviral activity against herpes simplex virus type 2 (MS strain) cell line in Vero cells; assay type: functional, Chlorocebus sabaeus
[4] = Effect on de novo purine biosynthesis when [14C]formate was incorporated to WI-L2 cells at 0.25 uM with preincubation time of 8 h; assay type: functional, Homo sapiens; summary of the method: as §2
[5] = Effect on de novo purine biosynthesis when [14C]formate was incorporated to WI-L2 cells at 2.5 uM with preincubation time of 8 h; assay type: functional, Homo sapiens; summary of the method: as §2
Homo sapiens [6] = species: Homo sapiens; assay: Effect on de novo purine biosynthesis when [14C]-formate was incorporated to WI-L2 media at 0.25 uM with pre-incubation time of 8 h; assay type: functional; summary of the method: as §2
Homo sapiens [7] = species: Homo sapiens; assay: Effect on de novo purine biosynthesis when [14C]-formate was incorporated to WI-L2 media at 2.5 uM with pre-incubation time of 8 h; assay type: functional; summary of the method: as §2
[8] = Effect on de novo purine biosynthesis when [14C]-formate was incorporated to WI-L2 cells at 25 uM with preincubation time of 4 h; assay type: functional, Homo sapiens; summary of the method: as §2
Vero [9] = assay: In vitro antiviral activity against Parainfluenza 3 (C243 strain) cell line in Vero cells; assay type: functional, Chlorocebus sabaeus
Homo sapiens [10] = species: Homo sapiens; assay: Effect on de novo purine biosynthesis when [14C]formate was incorporated to WI-L2 media at 0.25 uM with preincubation time of 8 h; assay type: functional; summary of the method: as §2
Homo sapiens [11] = species: Homo sapiens; assay: Effect on de novo purine biosynthesis when [14C]formate was incorporated to WI-L2 media at 2.5 uM with preincubation time of 8 h; assay type: functional; summary of the method: as §2
Homo sapiens [12] = species: Homo sapiens; assay: Effect on de novo purine biosynthesis when [14C]formate was incorporated to WI-L2 media at 50 uM with preincubation time of 8 h; assay type: functional
Summary of the method: (§3)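 WI-L2 cells preincubated with drug at 37 °C before [14C]formate labeling. Read-out: [14C]formate incorporation into cellular and excreted purines (hot acid-soluble fraction). Cells grown in RPMI 1640 with 5% dialyzed fetal bovine serum, 20 mM NaHEPES pH 7.5, 2 mM glutamine, and kept in log phase between 0.5 and 12×10^5 cells/mL.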

[13] = Effect on de novo purine biosynthesis when [14C]formate was incorporated to WI-L2 cells at 50 uM with preincubation time of 8 h; assay type: functional, Homo sapiens
Summary of the method: (§4)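 Cells were preincubated with drug at 37 °C, then labelled with [14C]formate. De novo purine synthesis was read as label incorporated into cellular and excreted purines (hot acid-soluble fraction).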

[14] = Effect on de novo purine biosynthesis when [14C]-formate was incorporated into WI-L2 cells at 50 uM with pre-incubation time of 8 h; assay type: functional, Homo sapiens; summary of the method: as §4
Homo sapiens [15] = species: Homo sapiens; assay: Effect on de novo purine biosynthesis when [14C]-formate was incorporated into WI-L2 media at 50 uM with pre-incubation time of 8 h; assay type: functional; summary of the method: as §3

| SMILES | IC50 (WIL2) | IC50 (LoVo) | Virus rating (HeLa) | IC50 (L1210) | Virus rating (Vero [2]) | Virus rating (Vero [3]) | Control [5] | other results |
| --- | --- | --- | --- | --- | --- | --- | --- | --- |
| COc1ncnc2c(N[C@H]3O[C@H](CO)[C@@H](O)[C@H]3O)ncnc12 | 2500 nM | 18700 nM | 0.9 | 2900 nM | 0.7 | 0.1 | – | Control [1]: 98.2% |
| COc1ncnc2c(N[C@@H]3O[C@H](CO)[C@@H](O)[C@H]3O)ncnc12 | 60 nM | 280 nM | 1 | 40 nM | 0.7 | 0.2 | 2.7% | Control [4]: 41.9%; Control (Homo sapiens [6]): 63%; Control (Homo sapiens [7]): 41.8%; Control [8]: 4.3% |
| Nc1ncnc2c(N[C@@H]3O[C@H](CO)[C@@H](O)[C@H]3O)ncnc12 | 200 nM | 7000 nM | 1.3 | 800 nM | – | 0.8 | 29.9% | Virus rating (Vero [9]): 0.7; Control [4]: 79.5%; Control (Homo sapiens [10]): 71.9%; Control (Homo sapiens [11]): 54.6% |
| Nc1ncnc2c(N[C@H]3O[C@H](CO)[C@@H](O)[C@H]3O)ncnc12 | 250 nM | 1000 nM | 1 | 380 nM | 1.4 | 0.2 | – | – |
| CN(C)c1ncnc2c(NC3O[C@H](CO)[C@@H](O)[C@H]3O)ncnc12 (some centres not stated) | – | – | – | – | – | – | – | Control (Homo sapiens [12]): 85.8%; Control [13]: 50.7% |
| OC[C@H]1OC(Nc2ncnc3c(O)ncnc23)[C@H](O)[C@@H]1O (some centres not stated) | – | – | – | – | – | – | – | Control (Homo sapiens [12]): 106%; Control [13]: 98.2% |
| Nc1ncnc2c(NC3O[C@H](CO)[C@@H](O)[C@H]3O)nc(Cl)nc12 (some centres not stated) | – | – | – | – | – | – | – | Control [14]: 16.4%; Control (Homo sapiens [15]): 43.4% |
| Nc1nc(NC2O[C@H](CO)[C@@H](O)[C@H]2O)c2ncnc(N)c2n1 (some centres not stated) | – | – | – | – | – | – | 91.2% | Control (Homo sapiens [10]): 89.8% |
